Assays:
[1] = target: T1, Cholinesterases; ACHE & BCHE (Homo sapiens) (UniProt P06276+P22303); experiment: AChE selectivity = IC50(BChE) / IC50(AChE).; format: protein assay
Acetylcholinesterase = Acetylcholinesterase (Homo sapiens, UniProt P22303); experiment: Ability to inhibit acetylcholinesterase (AChE), freshly prepared from human erythrocytes
Procedure, shortened: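 AChE from freshly collected blood: erythrocytes washed five times in isotonic saline, lysed in 9 volumes of 0.1 M Na3PO4 pH 7.4 with 0.5% Triton-X, diluted to final 1:200. Compounds preincubated with enzyme 30 min at room temperature, then with substrate and DTNB 25 min at 37 °C, pH 8.0. Final range 0.3 nM–[…] in half-log steps. IC50 from logit-activity versus log concentration. Four runs.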

Cholinesterase = Cholinesterase (Homo sapiens, UniProt P06276); experiment: Ability to inhibit butyrylcholinesterase (BChE), freshly prepared from human plasma; format: cell-free
[2] = target: T1, Cholinesterases; ACHE & BCHE (Homo sapiens); experiment: BChE selectivity = IC50(AChE) / IC50(BChE).; format: protein assay

T1 sequence (P06276 whole entry, looked up): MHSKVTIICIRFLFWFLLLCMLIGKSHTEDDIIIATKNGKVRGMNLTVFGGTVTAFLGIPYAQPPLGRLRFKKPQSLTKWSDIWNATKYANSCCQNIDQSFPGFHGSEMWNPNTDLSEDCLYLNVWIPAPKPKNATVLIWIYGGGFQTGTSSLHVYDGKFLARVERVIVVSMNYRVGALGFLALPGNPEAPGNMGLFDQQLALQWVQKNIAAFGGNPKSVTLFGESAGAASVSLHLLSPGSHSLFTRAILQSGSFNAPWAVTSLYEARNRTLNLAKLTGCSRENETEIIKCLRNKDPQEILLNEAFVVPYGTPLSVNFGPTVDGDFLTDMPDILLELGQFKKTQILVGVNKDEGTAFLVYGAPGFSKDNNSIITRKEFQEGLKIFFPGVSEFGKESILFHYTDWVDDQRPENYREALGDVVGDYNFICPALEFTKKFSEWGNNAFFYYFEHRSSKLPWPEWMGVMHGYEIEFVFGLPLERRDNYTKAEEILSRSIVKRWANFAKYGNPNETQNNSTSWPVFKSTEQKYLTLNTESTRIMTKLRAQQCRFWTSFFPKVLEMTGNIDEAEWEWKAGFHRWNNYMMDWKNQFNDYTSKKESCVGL
T1 sequence (P22303 whole entry, looked up): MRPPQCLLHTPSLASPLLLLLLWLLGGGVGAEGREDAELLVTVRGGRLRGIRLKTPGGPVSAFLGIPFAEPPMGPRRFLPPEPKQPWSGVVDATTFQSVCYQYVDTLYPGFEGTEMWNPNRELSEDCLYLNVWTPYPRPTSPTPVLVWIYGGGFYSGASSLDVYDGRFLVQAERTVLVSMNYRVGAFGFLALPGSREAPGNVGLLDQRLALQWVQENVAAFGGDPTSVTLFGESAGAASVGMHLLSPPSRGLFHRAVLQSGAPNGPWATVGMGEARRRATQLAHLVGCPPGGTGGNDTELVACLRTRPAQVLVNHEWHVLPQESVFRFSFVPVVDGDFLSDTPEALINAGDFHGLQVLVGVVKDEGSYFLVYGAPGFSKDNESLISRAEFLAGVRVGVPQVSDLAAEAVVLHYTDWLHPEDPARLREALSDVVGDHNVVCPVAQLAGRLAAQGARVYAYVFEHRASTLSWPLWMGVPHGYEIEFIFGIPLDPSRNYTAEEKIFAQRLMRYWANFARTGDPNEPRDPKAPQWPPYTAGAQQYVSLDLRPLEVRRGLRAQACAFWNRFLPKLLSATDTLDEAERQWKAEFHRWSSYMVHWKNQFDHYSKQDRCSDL
Cholinesterase, sequence (P06276 whole entry): as the sequence (P06276 whole entry, looked up) above
Acetylcholinesterase, sequence (P22303 whole entry): as the sequence (P22303 whole entry, looked up) above

SMILES | Selectivity [1] | IC50 (Acetylcholinesterase) [nM] | IC50 (Cholinesterase) [nM] | Selectivity [2]
Cc1ccccc1NC(=O)Oc1ccc2c(c1)[C@]1(C)CCN(C)C1N2 (some centres not stated) | 36 | 40 | 1430 | 
CC(C)c1ccc(NC(=O)Oc2ccc3c(c2)[C@]2(C)CCN(Cc4ccccc4)C2N3Cc2ccccc2)cc1 (some centres not stated) |  | > 30000 | 132 | > 227
Cc1ccccc1NC(=O)Oc1ccc2c(c1)[C@]1(C)CCN(C)C1N2Cc1ccccc1 (some centres not stated) | 6 | 100 | 600 | 
CC(C)c1ccc(NC(=O)Oc2ccc3c(c2)[C@]2(C)CCN(C)C2N3)cc1 (some centres not stated) |  | 2020 | 78 | 26
CC(C)c1ccc(NC(=O)Oc2ccc3c(c2)[C@]2(C)CCN(CCc4ccccc4)C2N3C)cc1 (some centres not stated) |  | > 30000 | 6 | 
Cc1ccccc1NC(=O)Oc1ccc2c(c1)[C@]1(C)CCNC1N2 (some centres not stated) | 1 | 285 | 396 | 
Cc1ccccc1NC(=O)Oc1ccc2c(c1)[C@]1(C)CCNC1N2C (some centres not stated) | 127 | 17 | 2170 | 
CN1CC[C@@]2(C)c3cc(OC(=O)Nc4ccccc4)ccc3N(C)C12 (some centres not stated) | 65 |  |  | 
Cc1ccccc1NC(=O)Oc1ccc2c(c1)[C@]1(C)CCN(Cc3ccccc3)C1N2Cc1ccccc1 (some centres not stated) |  | 1760 | 641 | 3
Cc1ccccc1NC(=O)Oc1ccc2c(c1)[C@]1(C)CCN(C)C1N2C (some centres not stated) |  | 10.3 |  | 
CC(C)c1ccc(NC(=O)Oc2ccc3c(c2)[C@]2(C)CCN(C)C2N3Cc2ccccc2)cc1 (some centres not stated) |  | 13000 | 85 | 152
CC(C)c1ccc(NC(=O)Oc2ccc3c(c2)[C@]2(C)CCNC2N3)cc1 (some centres not stated) |  | 110 | 1 | 110
Cc1ccccc1NC(=O)Oc1ccc2c(c1)[C@]1(C)CCN(CCc3ccccc3)C1N2C (some centres not stated) | 3 | 550 | 1790 | 
CC(C)c1ccc(NC(=O)Oc2ccc3c(c2)[C@]2(C)CCNC2N3C)cc1 (some centres not stated) |  | 324 | 8.3 | 39
